Broadly, the IC50 is the concentration at which inhibition is half-maximal. Lower therefore signals greater potency in that assay. The term inhibition in vivo denotes the change of the read-out against control, counted positive when it falls.

A short description of experiment [1]: In vitro inhibitory activity against Phosphatidylinositol 3-Kinase. The method in brief:
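Purified PI 3-kinase from bovine brain was used as the enzyme source. Results are reported as IC50 values.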

Experiment [2] deals with Mus musculus. The experiment in a line: In vivo inhibition of tumor growth in C3H Mammary model was evaluated at dose 16 mg/kg peroral administration. Format: functional. As to conditions: route oral. Summed up: (§1)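 Murine tumours were serially passaged as tumour fragments, implanted s.c. by trochar in the axillary region. Daily oral dosing began 1 day after implant, as a suspension in 2.5% emulphor EL-620 in 0.9% NaCl. There were 10 randomized mice per group. Tumours were measured by caliper the day after the last dose, with weight = length × width² × 0.5. Inhibition was 100 × (1 − mean treated/mean control weight). A group was toxic if lethality was >25%.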

The subject of experiment [3] is Mus musculus. Nature of the experiment: In vivo inhibition of tumor growth in C3H Mammary model was evaluated at dose 2.0 mg/kg peroral administration. Format: functional. As to conditions: route oral. The method in brief:
(§2)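 Murine C3H mammary tumour fragments were implanted subcutaneously by trochar in the axillary region, in groups of 10 randomized mice. Oral dosing started 1 day after implant, daily ×10, as a suspension in 2.5% emulphor EL-620 in 0.9% NaCl (water for one analog). Tumour weight, calculated as length×width²×0.5 from calipers, was measured the day after the last dose. Percent inhibition was calculated versus controls. Groups with >25% lethality were scored toxic.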

Experiment [4] concerns Mus musculus. The experiment in a line: In vivo inhibition of tumor growth in C3H Mammary model was evaluated at dose 4.0 mg/kg peroral administration. The experiment is classed as functional. Conditions: route oral. The method in brief:
as §2

Experiment [5] has as its system Mus musculus. The experiment in a line: In vivo inhibition of tumor growth in C3H Mammary model was evaluated at dose 8.0 mg/kg peroral administration; range is 60-79%. The experiment is classed as functional. As to conditions: route oral. The method in brief:
as §1

In experiment [1], `C/N=C/C1=C(O)O[C@H](COC)[C@@]2(C)C1=C(O)C(=O)C1=C2[C@H](OC(C)=O)C[C@]2(C)C(=O)CC[C@@H]12` yielded a half-inhibitory concentration (IC50) of over 500 nM. On the same count and under the same terms, for `COC[C@H]1OC(=O)c2coc3c2[C@@]1(C)C1=C(C3=O)[C@@H]2C[C@@H](OC(C)=O)C(=O)[C@@]2(C)C[C@H]1OC(C)=O` the value was 309 nM; for `COC[C@H]1OC(O)=C(C=N)C2=C(O)C(=O)C3=C([C@H](OC(C)=O)C[C@]4(C)C(=O)CC[C@@H]34)[C@]21C`, over 500 nM; for `CCCCS/C=C1\C(=O)O[C@H](COC)[C@@]2(C)C1=C(O)C(=O)C1=C2[C@H](OC(C)=O)C[C@]2(C)C(=O)CC[C@@H]12`, 52 nM. The same measure, in the same setting: next, `COC[C@H]1OC(=O)c2coc3c2[C@@]1(C)C1=C(C3=O)[C@@H]2C[C@@H](Br)C(=O)[C@@]2(C)C[C@H]1OC(C)=O`: 77 nM. On the same count and under the same terms, for `COC[C@H]1OC(=O)c2coc3c2[C@@]1(C)C1=C(C3=O)[C@@H]2C[C@@H](O)C(=O)[C@@]2(C)C[C@H]1OC(C)=O` the value was 153 nM. On to `COC(=O)c1coc2c(O)c3c(c(C)c12)C=C[C@]1(C)C(=O)CC[C@@H]31`, for which the inhibition in vivo at 16 mg/kg in the experiment on Mus musculus [2] is under 60%. This compound showed a concentration for half-maximal inhibition (IC50) in experiment [1] of 4600 nM.

As for `COC[C@H]1OC(=O)c2coc3c2[C@@]1(C)C1=C(C3=O)[C@@H]2CCC(=O)[C@@]2(C)CC1`, in the experiment with Mus musculus [3], the inhibition in vivo at 2 mg/kg was under 60%. Further, the inhibition in vivo at 4 mg/kg in the experiment on Mus musculus [4] was over 25%. In experiment [1], the IC50 was 17 nM.

As to `COC[C@H]1OC(=O)c2coc3c2[C@@]1(C)C1=CC[C@]2(C)C(=O)CC[C@H]2C1C3=O` (some centres undefined), the inhibition in vivo at 16 mg/kg with Mus musculus [2] is over 25%. This compound came in with an inhibition in vivo at 8 mg/kg with Mus musculus [5] of 79%. Moreover, the half-maximal inhibitory concentration (IC50) in experiment [1] came out at 54 nM.

Values taken from ChEMBL document CHEMBL1129512, “Studies on the mechanism of phosphatidylinositol 3-kinase inhibition by wortmannin and related analogs” (J Med Chem, 1996).
